Laboratory results taken from ChEMBL document CHEMBL1142962, “Antiproliferative prenylated stilbenes and flavonoids from Macaranga alnifolia from the Madagascar rainforest” (J Nat Prod, 2007).

Tests used:
Type in all cases: functional
Conditions in all cases: Homo sapiens
HCT-116 = test: Growth inhibition of HCT116 cells
K562 = test: Growth inhibition of K562 cells
Summary of the method: (§1)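 Tested in the NCI 60 human tumour cell line screen, which was run by NCI. The value for each line is the GI50, the concentration giving 50% growth inhibition. Results are also shown as a mean graph across the full panel.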

786-0 = test: Growth inhibition of 786-0 cells
HCC 2998 = test: Growth inhibition of HCC2998 cells
UO-31 = test: Growth inhibition of UO31 cells
DU-145 = test: Growth inhibition of DU145 cells; summary of the method: as §1
SW-620 = test: Growth inhibition of SW620 cells; summary of the method: as §1
SNB-19 = test: Growth inhibition of SNB19 cells
NCI-H522 = test: Growth inhibition of NCI-H522 cells; summary of the method: as §1
SK-MEL-2 = test: Growth inhibition of SK-MEL-2 cells
SK-MEL-28 = test: Growth inhibition of SK-MEL-28 cells; summary of the method: as §1
NCI-H322M = test: Growth inhibition of NCI-H322M cells
UACC-257 = test: Growth inhibition of UACC257 cells; summary of the method: as §1
MDA-MB-435 = test: Growth inhibition of MDA-MB-435 cells
EKVX = test: Growth inhibition of EKVX cells; summary of the method: as §1
LOX IMVI = test: Growth inhibition of LOX IMVI cells; summary of the method: as §1
PC-3 = test: Growth inhibition of PC3 cells
SK-MEL-5 = test: Growth inhibition of SK-MEL-5 cells
TK-10 = test: Growth inhibition of TK10 cells
OVCAR-3 = test: Growth inhibition of OVCAR-3 cells
NCI-H23 = test: Growth inhibition of NCI-H23 cells
HCT-15 = test: Growth inhibition of HCT15 cells
A549 = test: Growth inhibition of A549/ATCC cells
OVCAR-4 = test: Growth inhibition of OVCAR4 cells
NCI/ADR-RES = test: Growth inhibition of NCI/ADR-RES cells
OVCAR-8 = test: Growth inhibition of OVCAR8 cells; summary of the method: as §1
A498 = test: Growth inhibition of A498 cells; summary of the method: as §1
[1] = read-out: Log LC50 (the source's name) (converted)

COc1cc(/C=C/c2cc(O)c(CC=C(C)C)c(O)c2)cc2c1O[C@]1(C)C[C@@H](O)[C@@H](O)C(C)(C)[C@H]1C2 [SCHWEINFURTHIN E]
GI50 (HCT-116): 0.0209 µM | CC50 (HCT-116; [1]): 6.92 µM | TGI (HCT-116; read-out: Log TGI (converted)): 0.871 µM | GI50 (K562): < 0.01 µM | TGI (K562; read-out: Log TGI (converted)): 0.692 µM | GI50 (786-0): < 0.01 µM | CC50 (786-0; [1]): 9.77 µM | TGI (786-0; read-out: Log TGI (converted)): 1.07 µM | GI50 (HCC 2998): 1.02 µM | CC50 (HCC 2998; [1]): 6.46 µM | TGI (HCC 2998; read-out: Log TGI (converted)): 2.57 µM | GI50 (UO-31): 0.105 µM | CC50 (UO-31; [1]): > 100 µM | TGI (UO-31; read-out: Log TGI (converted)): > 100 µM | GI50 (DU-145): 0.468 µM | CC50 (DU-145; [1]): 72.4 µM | TGI (DU-145; read-out: Log TGI (converted)): 14.1 µM | GI50 (SW-620): 0.11 µM | CC50 (SW-620; [1]): > 100 µM | TGI (SW-620; read-out: Log TGI (converted)): 2.04 µM | GI50 (SNB-19): 11 µM | CC50 (SNB-19; [1]): > 100 µM | TGI (SNB-19; read-out: Log TGI (converted)): > 100 µM | GI50 (NCI-H522): 2 µM | CC50 (NCI-H522; [1]): > 100 µM | TGI (NCI-H522; read-out: Log TGI (converted)): > 100 µM | GI50 (SK-MEL-2): 3.72 µM | CC50 (SK-MEL-2; [1]): > 100 µM | TGI (SK-MEL-2; read-out: Log TGI (converted)): > 100 µM | GI50 (SK-MEL-28): 0.372 µM | CC50 (SK-MEL-28; [1]): > 100 µM | TGI (SK-MEL-28; read-out: Log TGI (converted)): 5.25 µM | GI50 (NCI-H322M): 0.288 µM | CC50 (NCI-H322M; [1]): 13.8 µM | TGI (NCI-H322M; read-out: Log TGI (converted)): 2.24 µM | GI50 (UACC-257): 0.166 µM | CC50 (UACC-257; [1]): 37.2 µM | TGI (UACC-257; read-out: Log TGI (converted)): 3.63 µM | GI50 (MDA-MB-435): 0.123 µM | CC50 (MDA-MB-435; [1]): 8.71 µM | TGI (MDA-MB-435; read-out: Log TGI (converted)): 1.95 µM | GI50 (EKVX): 2.14 µM | CC50 (EKVX; [1]): > 100 µM | TGI (EKVX; read-out: Log TGI (converted)): 28.2 µM | GI50 (LOX IMVI): 0.646 µM | CC50 (LOX IMVI; [1]): 6.17 µM | TGI (LOX IMVI; read-out: Log TGI (converted)): 2.34 µM | GI50 (PC-3): 0.138 µM | CC50 (PC-3; [1]): 47.9 µM | TGI (PC-3; read-out: Log TGI (converted)): 9.55 µM | GI50 (SK-MEL-5): 0.661 µM | CC50 (SK-MEL-5; [1]): 5.62 µM | TGI (SK-MEL-5; read-out: Log TGI (converted)): 2.24 µM | CC50 (TK-10; [1]): 18.6 µM | TGI (TK-10; read-out: Log TGI (converted)): 2.63 µM | GI50 (OVCAR-3; read-out: GI50): 2.2 µM | CC50 (OVCAR-3; [1]): 24 µM | TGI (OVCAR-3; read-out: Log TGI (converted)): 8.32 µM | GI50 (OVCAR-3; read-out: pGI50 (converted)): 6.17 µM | GI50 (NCI-H23): 0.24 µM | CC50 (NCI-H23; [1]): 13.8 µM | TGI (NCI-H23; read-out: Log TGI (converted)): 2.34 µM | GI50 (HCT-15): 0.603 µM | CC50 (HCT-15; [1]): 26.9 µM | TGI (HCT-15; read-out: Log TGI (converted)): 3.63 µM | GI50 (A549): < 0.01 µM | CC50 (A549; [1]): > 100 µM | TGI (A549; read-out: Log TGI (converted)): 12.6 µM | LC50 (OVCAR-4): > 100 µM | GI50 (OVCAR-4; read-out: GI50): 2.2 µM | TGI (OVCAR-4; read-out: Log TGI (converted)): 9.33 µM | GI50 (OVCAR-4; read-out: pGI50 (converted)): 0.575 µM | GI50 (NCI/ADR-RES): 2.24 µM | CC50 (NCI/ADR-RES; [1]): 50.1 µM | TGI (NCI/ADR-RES; read-out: Log TGI (converted)): 6.61 µM | GI50 (OVCAR-8; read-out: GI50): 2.2 µM | CC50 (OVCAR-8; [1]): > 100 µM | TGI (OVCAR-8; read-out: Log TGI (converted)): 6.76 µM | GI50 (OVCAR-8; read-out: pGI50 (converted)): 2.51 µM | LC50 (A498): > 100 µM | GI50 (A498; read-out: GI50): < 0.01 µM
